Test results taken from ChEMBL document CHEMBL4414561, “Cholinesterase Inhibitory Arisugacins L-Q from a Penicillium sp. Isolate Obtained through a Citizen Science Initiative and Their Activities in a Phenotype-Based Zebrafish Assay” (J Nat Prod, 2019).
Active and inactive are the calls of the source. The rule behind the calls is not given here.

Columns and labels:
[1] = biological target: Acetylcholinesterase (Electrophorus electricus) (UniProt O42275); test: Inhibition of electric eel AChE at 50 uM incubated for 15 mins by Ellman's method relative to control
Method in brief: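 Colorimetric kit assay with Electrophorus electricus AChE. Compound is incubated with enzyme for 15 min. Assay buffer containing AChE substrate and DTNB is then added, and absorbance is read at 0 and 15 min. Single-point screen at 50 μM; IC50 also determined.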

Danio rerio [2] = organism: Danio rerio; test: Induction of paralysis in AB/TU zebra fish at 100 uM treated at 7 hpf and measured after 72 hrs; assay type: functional, organism-based
Method in brief: (§1)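 Embryos exposed from 7 h postfertilization and scored for paralysis at 72 hpf. Value is the lowest concentration giving paralysis; […]. Pure compounds come from 10 mM DMSO stocks, with further dilutions made in DMSO.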

Acetylcholinesterase = Acetylcholinesterase (Electrophorus electricus, UniProt O42275); test: Inhibition of electric eel AChE incubated for 15 mins by Ellman's method
Method in brief: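 Colorimetric kit assay with Electrophorus electricus AChE. Compound is incubated with enzyme for 15 min. Assay buffer containing AChE substrate and DTNB is then added, and absorbance is read at 0 and 15 min.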

[3] = biological target: Cholinesterase (Equus caballus) (UniProt P81908); test: Inhibition of equine serum BChE at 50 uM using S-butyrylthiocholine iodide as substrate incubated for 15 mins by Ellman's method relative to control
Method in brief: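 Same colorimetric kit with equine serum butyrylcholinesterase and S-butyrylthiocholine iodide substrate plus DTNB. Compound is preincubated with enzyme for 15 min. Absorbance is read at 0 and 15 min after substrate addition. Sample tested at 50 μM.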

Danio rerio [4] = organism: Danio rerio; test: Induction of paralysis in AB/TU zebra fish at 10 uM treated at 7 hpf and measured after 72 hrs; assay type: functional, organism-based; method in brief: as §1
Danio rerio [5] = organism: Danio rerio; test: Induction of paralysis in AB/TU zebra fish at 1 uM treated at 7 hpf and measured after 72 hrs; assay type: functional, organism-based; method in brief: as §1
Danio rerio [6] = organism: Danio rerio; test: Induction of paralysis in AB/TU zebra fish at 5 uM treated at 7 hpf and measured after 72 hrs; assay type: functional, organism-based; method in brief: as §1
Danio rerio [7] = organism: Danio rerio; test: Induction of paralysis in AB/TU zebra fish at 50 uM treated at 7 hpf and measured after 72 hrs; assay type: functional, organism-based; method in brief: as §1

Acetylcholinesterase, sequence (O42275 whole entry): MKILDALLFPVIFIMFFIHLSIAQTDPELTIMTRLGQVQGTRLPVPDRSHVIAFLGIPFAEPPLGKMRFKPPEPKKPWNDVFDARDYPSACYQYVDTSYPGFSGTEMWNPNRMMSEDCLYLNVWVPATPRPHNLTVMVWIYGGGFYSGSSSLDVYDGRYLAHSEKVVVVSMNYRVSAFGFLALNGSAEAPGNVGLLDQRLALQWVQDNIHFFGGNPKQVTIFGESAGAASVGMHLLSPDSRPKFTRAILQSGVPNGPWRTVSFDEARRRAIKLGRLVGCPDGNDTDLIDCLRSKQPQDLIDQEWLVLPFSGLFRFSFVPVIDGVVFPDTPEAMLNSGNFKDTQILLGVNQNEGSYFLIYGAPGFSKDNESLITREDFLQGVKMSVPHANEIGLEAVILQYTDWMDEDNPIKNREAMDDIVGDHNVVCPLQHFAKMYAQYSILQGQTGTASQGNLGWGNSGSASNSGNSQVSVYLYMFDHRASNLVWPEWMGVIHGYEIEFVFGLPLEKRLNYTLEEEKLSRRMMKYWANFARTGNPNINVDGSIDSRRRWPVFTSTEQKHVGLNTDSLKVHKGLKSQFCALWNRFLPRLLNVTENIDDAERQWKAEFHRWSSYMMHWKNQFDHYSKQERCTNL
Cholinesterase (Equus caballus), sequence (P81908 whole entry): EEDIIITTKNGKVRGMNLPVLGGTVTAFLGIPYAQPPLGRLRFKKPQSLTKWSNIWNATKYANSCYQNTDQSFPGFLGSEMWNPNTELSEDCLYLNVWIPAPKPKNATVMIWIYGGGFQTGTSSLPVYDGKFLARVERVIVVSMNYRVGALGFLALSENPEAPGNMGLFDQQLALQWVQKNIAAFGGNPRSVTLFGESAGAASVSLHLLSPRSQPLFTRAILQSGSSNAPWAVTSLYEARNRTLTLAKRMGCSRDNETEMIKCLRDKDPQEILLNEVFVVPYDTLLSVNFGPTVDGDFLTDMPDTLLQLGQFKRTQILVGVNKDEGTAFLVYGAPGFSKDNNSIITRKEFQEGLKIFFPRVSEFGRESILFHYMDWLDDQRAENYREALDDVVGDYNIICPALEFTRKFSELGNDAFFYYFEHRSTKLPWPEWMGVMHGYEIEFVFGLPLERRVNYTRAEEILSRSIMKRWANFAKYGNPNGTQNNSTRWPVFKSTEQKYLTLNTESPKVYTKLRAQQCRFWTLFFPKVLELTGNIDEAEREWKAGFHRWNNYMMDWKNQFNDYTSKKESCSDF
Acetylcholinesterase (Electrophorus electricus), sequence (O42275 24-633 limits assumed): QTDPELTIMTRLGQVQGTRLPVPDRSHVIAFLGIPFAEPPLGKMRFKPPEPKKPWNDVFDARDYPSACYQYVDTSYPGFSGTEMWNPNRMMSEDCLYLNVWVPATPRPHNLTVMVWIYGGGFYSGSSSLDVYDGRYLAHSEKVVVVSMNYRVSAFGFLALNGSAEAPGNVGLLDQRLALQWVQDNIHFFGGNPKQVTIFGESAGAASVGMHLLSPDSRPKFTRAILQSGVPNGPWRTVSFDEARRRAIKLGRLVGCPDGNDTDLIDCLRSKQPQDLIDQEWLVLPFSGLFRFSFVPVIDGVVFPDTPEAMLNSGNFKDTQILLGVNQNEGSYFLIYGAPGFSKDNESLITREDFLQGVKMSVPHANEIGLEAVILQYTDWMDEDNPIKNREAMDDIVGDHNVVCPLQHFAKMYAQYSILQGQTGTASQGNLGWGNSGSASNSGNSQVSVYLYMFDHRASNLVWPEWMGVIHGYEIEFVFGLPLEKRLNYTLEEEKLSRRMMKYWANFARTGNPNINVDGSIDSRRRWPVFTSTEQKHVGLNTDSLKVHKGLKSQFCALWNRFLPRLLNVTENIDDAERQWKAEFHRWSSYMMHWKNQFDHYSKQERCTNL

COc1ccc(-c2cc3c(c(=O)o2)C[C@]2(O)[C@@]4(C)[C@H](O)C[C@@H](O)C(C)(C)[C@]4(O)CC[C@@]2(C)O3)cc1 was tested, and the inhibition [1] was 29.2%, the Activity (Danio rerio [2]) was “inactive” and the IC50 (Acetylcholinesterase) was over 100 µM. The inhibition [3] was 0%.

COc1ccc(-c2cc(O)c(C/C=C(\C)CC/C=C(\C)CCC(O)C(C)(C)O)c(=O)o2)cc1 (stereo unspecified) showed an inhibition [1] of 34.1%, an IC50 (Acetylcholinesterase) of over 100 µM and an inhibition [3] of 4.7%. For the same compound, the Activity (Danio rerio [4]) was “Active”.

With COc1ccc(-c2cc3c(c(=O)o2)C[C@]2(O)[C@@]4(C)C(=O)C[C@@H](O)C(C)(C)[C@]4(O)CC[C@@]2(C)O3)cc1 the inhibition [1] was 98%, the IC50 (Acetylcholinesterase) was 0.191 µM and the Activity (Danio rerio [5]) was “Active”. The inhibition [3] was 0%.

COc1ccc(-c2cc3c(c(=O)o2)C[C@H]2[C@@](C)(CC[C@@]4(O)C(C)(C)C(=O)CC[C@]24C)O3)cc1 showed an inhibition [1] of 95.1%, an IC50 (Acetylcholinesterase) of 1.4 µM and an inhibition [3] of 32.6%. The Activity (Danio rerio [6]) was “Active”.

With COc1ccc(-c2cc3c(c(=O)o2)C[C@]2(O)[C@@]4(C)CC[C@@H](OC(C)=O)C(C)(C)[C@]4(O)CC[C@@]2(C)O3)cc1 the inhibition [1] was 60.1%, the inhibition [3] was 4.7% and the Activity (Danio rerio [4]) was “Active”.

Work on COc1ccc(-c2cc3c(c(=O)o2)C[C@]2(O)[C@@]4(C)CC[C@H](O)C(C)(C)[C@]4(O)CC[C@@]2(C)O3)cc1 yielded an inhibition [1] of 89.4%, an IC50 (Acetylcholinesterase) of 3.9 µM and an inhibition [3] of 4.7%. For the same compound, the Activity (Danio rerio [7]) was “Active”.

With COc1ccc(-c2cc(O)c(C/C=C(\C)CC/C=C(\C)CCC=C(C)C)c(=O)o2)cc1 the inhibition [1] was 4.3%, the IC50 (Acetylcholinesterase) was over 100 µM and the inhibition [3] was 0%. For the same compound, the Activity (Danio rerio [7]) was “Active”.

For COc1ccc(-c2cc3c(c(=O)o2)C[C@]2(O)[C@@]4(C)[C@H](O)CC(=O)C(C)(C)[C@@]4(O)CC[C@@]2(C)O3)cc1, the inhibition [1] was 83.6%, the Activity (Danio rerio [2]) was “inactive” and the IC50 (Acetylcholinesterase) was 4.6 µM. The inhibition [3] was 0%.

Compound COc1ccc(-c2cc3c(c(=O)o2)C[C@H]2[C@@]4(C)C=CC(=O)C(C)(C)[C@@H]4CC[C@@]2(C)O3)cc1 has an inhibition [1] of 40.3%, an IC50 (Acetylcholinesterase) of 66 µM and an inhibition [3] of 0%. The Activity (Danio rerio [6]) was “Active”.

In the case of CNC(=O)Oc1ccc2c(c1)[C@]1(C)CCN(C)[C@@H]1N2C, the inhibition [1] is reported as 99.8%, the Activity (Danio rerio [2]) is reported as “Active” and the inhibition [3] is reported as 93.2%.

With COc1ccc(-c2cc3c(c(=O)o2)C[C@H]2[C@@](C)(CC[C@@]4(O)C(C)(C)[C@@H](O)CC[C@]24C)O3)cc1 the inhibition [1] was 75.4%, the Activity (Danio rerio [2]) was “inactive” and the inhibition [3] was 7%.

COP(=S)(OC)SCn1nnc2ccccc2c1=O was tested, and the inhibition [1] was 12.2%, the Activity (Danio rerio [5]) was “Active” and the inhibition [3] was 3.3%.

For COc1ccc(-c2cc3c(c(=O)o2)C[C@]2(O)[C@@]4(C)CC[C@@H](O)C(C)(C)[C@]4(O)CC[C@@]2(C)O3)cc1, the inhibition [1] was 83.4%, the Activity (Danio rerio [2]) was “inactive” and the inhibition [3] was 0%.

In the case of COc1ccc(-c2cc3c(c(=O)o2)C[C@]2(O)[C@@]4(C)CCC(=O)C(C)(C)[C@]4(O)CC[C@@]2(C)O3)cc1, the inhibition [1] is reported as 96.6%, the Activity (Danio rerio [2]) is reported as “inactive” and the inhibition [3] is reported as 9.3%.

With COc1ccc(-c2cc3c(c(=O)o2)C[C@@H]2[C@@]4(C)CCC(=O)C(C)(C)[C@@H]4CC[C@@]2(C)O3)cc1 the inhibition [1] was 26.9%, the IC50 (Acetylcholinesterase) was over 100 µM and the inhibition [3] was 11.6%. For the same compound, the Activity (Danio rerio [6]) was “Active”.

For COc1ccc(-c2cc3c(c(=O)o2)C[C@@H]2[C@@]4(C)CC[C@H](O)C(C)(C)[C@@H]4CC[C@@]2(C)O3)cc1, the inhibition [1] was 3%, the Activity (Danio rerio [2]) was “inactive” and the inhibition [3] was 4.7%.

In the case of CC(C)NP(=O)(NC(C)C)OP(=O)(NC(C)C)NC(C)C [TETRAISOPROPYL PYROPHOSPHORAMIDE], the inhibition [1] is reported as 1.3%, the Activity (Danio rerio [2]) is reported as “inactive” and the IC50 (Acetylcholinesterase) is reported as over 100 µM. The inhibition [3] was 15.1%.
